APJ ag: activates the human apelin receptor APJ | hit rate 0.11% among 330,000 | activation, % at 20 µM | P35414 | AID 2520 | CHO-K1 APJ PathHunter beta-arrestin, luminescence; 0% DMSO wells, 100% apelin;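 active means activation more than six SD over the plate average, tested at 20 µM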;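 further: 0% = DMSO alone and 100% = apelin-13 at 10 nM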
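Test system – PathHunter CHO-K1 APJ (AGTRL-1) beta-arrestin reporter cells · Input – 1000 cells/well · Compound – single test compound dose, 20 µM final, 1% DMSO · Times – compound stimulation 90 min at 25 °C, detection 60 min · Technique – beta-gal luminescence · Read-out basis – APJ–arrestin association signal · Control set – negative DMSO alone, positive Apelin-13 at 10 nM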
CXCR6 block: blocks human CXCR6 beta-arrestin recruitment; CHO-K1 PathHunter CXCR6 beta-arrestin, luminescence; inhibition, % at 20 µM; hit rate 0.36% among 360,000; AID 602244; in the data active means inhibition above about 34%, passing the limit was not always enough;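 further: antagonist mode with CXCL16 agonist at 10 nM final; 0% = 10 nM CXCL16 with DMSO and 100% = unstimulated wells without agonist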
CCR6 antagonist: CCR6 (human) receptor antagonism | P51684 | CHO-K1 CCR6 PathHunter beta-arrestin, luminescence, CCL20-stimulated | inhibition, % at 20 µM | hit rate 0.49% among 340,000 | AID 493098;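 active means compounds whose inhibition of the agonist-driven luminescence signal at 20 µM reaches about 50%, limit read from the data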;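 further: cells stimulated with CCL20 at 14 nM final; plate controls were DMSO with CCL20 for no effect and DMSO without agonist for full effect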
EBI2 block: antagonists of human EBI2 receptor. P32249. EBI2 beta-arrestin recruitment, luminescence, 7a,25-OHC stimulated. inhibition, % at 5 µM. hit rate 0.81% among 360,000. AID 651636; in the data active means inhibition above about 38%;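 further: enzyme fragment complementation signal reports receptor beta-arrestin coupling in cells; 0% = agonist plus DMSO wells and 100% = wells without agonist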
Target sequence (P32249 whole entry, looked up, the tested form may be a part): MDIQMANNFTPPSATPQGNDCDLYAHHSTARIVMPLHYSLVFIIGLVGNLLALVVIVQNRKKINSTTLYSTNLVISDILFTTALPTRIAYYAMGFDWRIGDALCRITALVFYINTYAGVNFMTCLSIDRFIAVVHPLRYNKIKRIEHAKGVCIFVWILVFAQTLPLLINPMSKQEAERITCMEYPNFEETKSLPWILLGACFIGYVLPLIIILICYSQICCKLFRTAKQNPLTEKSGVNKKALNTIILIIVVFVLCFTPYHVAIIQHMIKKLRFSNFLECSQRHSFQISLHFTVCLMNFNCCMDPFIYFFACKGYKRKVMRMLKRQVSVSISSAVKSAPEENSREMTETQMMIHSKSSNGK
APJ antagonist: APJ receptor antagonism | P35414 | CHO-K1 APJ beta-arrestin complementation, luminescence | inhibition, % at 20 µM | hit rate 0.32% among 330,000;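 active means inhibition above about 40% at 20 µM, limit read from the data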;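 further: cells challenged with 10 nM apelin-13 agonist together with compound; plate controls were apelin-13 plus DMSO wells for no effect and DMSO wells lacking apelin-13 for full effect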
EBI2 conf: EBI2 (human) antagonism, single concentration confirmation; EBI2 beta-arrestin luminescence, 7a,25-OHC antagonism; inhibition, % at 5 µM; hit rate 29% among 2,400; AID 651997; shares compounds with EBI2 block;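 active means inhibition of at least 50%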
EBI2 ag: EBI2 agonism counter-screen | 2,400 tested, under 10 active | shares compounds with EBI2 block | EBI2-expressing cells, agonist mode, luminescence, 60 min; 0% vehicle, 100% 7α,25-dihydroxycholesterol control | activation, % at 5 µM | AID 652000;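 active means activation of at least 50%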
bGal cs: counter-screen for EBI2 antagonists: E. coli beta-galactosidase inhibition; shares compounds with EBI2 block; purified beta-galactosidase, luminescent Galacton Star, 15 min; inhibition, % at 5 µM; hit rate 1% among 2,400; AID 652176;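 active means replicate-average signal at least 3 plate SD below neutral wells, shown as high inhibition, flagging enzyme-inhibiting false positives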;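 further: 0% = DMSO wells with enzyme and 100% = wells lacking enzyme; higher means stronger loss of beta-gal luminescence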
Starred values were filed as active, the others as inactive. Most compounds without a hit are left out; they make up all but 1.5% or so of the library.

Cc1ccc(S(=O)(=O)N2CCN(C(=O)/C=C/c3ccccc3)CC2)cc1C was read as APJ ag 0, CXCR6 block 0, CCR6 antagonist 7, EBI2 block 89*, APJ antagonist 20, EBI2 conf 76*, EBI2 ag -1 and bGal cs -8.
Screening O=C(NCCc1ccc(Cl)cc1)C1CCN(S(=O)(=O)c2ccc(Br)s2)CC1 returned APJ ag -5, CXCR6 block -3, CCR6 antagonist 11, EBI2 block 51*, APJ antagonist 3, EBI2 conf 11, EBI2 ag -1 and bGal cs -10.
O=C(Nc1ccc(Cc2ccncc2)cc1)c1ccc(S(=O)(=O)N2CCCC2)cc1 was read as APJ ag 3, CXCR6 block -10, CCR6 antagonist -9, EBI2 block 1 and APJ antagonist -21.
`O=C1N=C(N2CCCCC2)SC1=C1CCCCC1` gave APJ ag -3, CXCR6 block -1, CCR6 antagonist 5, EBI2 block -3 and APJ antagonist 8.
Screening O=C(Cc1ccc(S(=O)(=O)N2CCOCC2)s1)Nc1ccccc1Br returned APJ ag 2, CXCR6 block -12, CCR6 antagonist -2, EBI2 block 8 and APJ antagonist -21.
CS(=O)(=O)Nc1ccc(-c2ccc3nccn3c2)cc1 was read as CXCR6 block -16 and EBI2 block -10.
`O=C(/C=C/c1ccc([N+](=O)[O-])cc1)N1CCN(Cc2ccccc2)CC1` gave APJ ag 5, CXCR6 block -10, CCR6 antagonist -24, EBI2 block 90*, APJ antagonist -17, EBI2 conf 64*, EBI2 ag 1 and bGal cs -10.
Screening Cc1ccc(S(=O)(=O)N2CCN(Cc3nc4ccccc4[nH]3)CC2)cc1C returned APJ ag -2, CXCR6 block 4, CCR6 antagonist -13, EBI2 block 1 and APJ antagonist 21.
Screening Cc1ccc(CN2CCC(c3cc(-c4ccc(Cl)cc4)n[nH]3)CC2)cc1 returned APJ ag 2, CXCR6 block 1, CCR6 antagonist 21, EBI2 block 65*, APJ antagonist -26, EBI2 conf 40, EBI2 ag 2 and bGal cs 5.
`COc1ccc([C@H]2CC(=O)C=C(c3ccc4c(c3)OCO4)C2)cc1` gave APJ ag -4, CXCR6 block -4, CCR6 antagonist 13, EBI2 block 35 and APJ antagonist 9.
Screening O=C(Nc1cccc(S(=O)(=O)N2CCCCCC2)c1)C1CCN(C(=O)c2ccc(Cl)cc2)CC1 returned APJ ag -2, CXCR6 block -10, CCR6 antagonist 20, EBI2 block 52*, APJ antagonist 11, EBI2 conf 30, EBI2 ag -1 and bGal cs 7.
`COc1ccc(C(c2nnnn2-c2ccc3c(c2)OCCO3)N2CCN(C/C=C/c3ccccc3)CC2)cc1` (configuration not stated) gave CXCR6 block 19, EBI2 block 60*, EBI2 conf 41, EBI2 ag 2 and bGal cs 0.
Screening O=C1N=c2ccccc2=C1c1sc(Nc2cccc(O)c2)nc1O returned APJ ag -4, CXCR6 block 20, CCR6 antagonist 34, EBI2 block 6 and APJ antagonist 33.

Source: PubChem (Sanford-Burnham Center for Chemical Genomics)
